Test results as given in ChEMBL document CHEMBL5055648, “Design, synthesis, and biological evaluation of novel Bcr-AblT315I inhibitors incorporating amino acids as flexible linker” (Bioorg Med Chem, 2021).
pIC50: −log10 of the molar value. The source made the active and inactive calls. The calls are words filed in the database; no cut-off is given here.

How the values were obtained:
Bcr/Abl fusion protein [1] = target: Bcr/Abl fusion protein (Homo sapiens, UniProt P00519); assay: Inhibition of wild type Bcr-Abl (unknown origin) incubated for 1 hr in presence of ATP by ADP-Glo kinase assay; format: protein assay
Bcr/Abl fusion protein [2] = target: Bcr/Abl fusion protein (Homo sapiens, UniProt P00519, T315I); assay: Inhibition of wild type Bcr-Abl T315I mutant (unknown origin) incubated for 1 hr in presence of ATP by ADP-Glo kinase assay; format: protein assay
K562 [3] = assay: Antiproliferative activity against human K562 cells assessed as inhibition of cell proliferation incubated for 48 hrs by MTT assay; format: functional, cell-based; conditions: K562, 48 h
Summary of the method: (§1)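 MTT growth assay. K562 and K562R (T315I) cells grown in RPMI 1640 with 10% FBS. Hek293 and EA.hy926 cells grown in DMEM with 10% FBS. About 2.5 × 10^3 exponential-phase cells per well, preincubated 12 h at 37 °C in 5% CO2. Serially diluted compounds added for 48 h, then MTT at 0.5 mg/mL final for 4 h. Formazan dissolved in DMSO, A490 read, IC50 calculated from inhibition ratios.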

K-562R = assay: Antiproliferative activity against T315I mutant expressing human K-562R cells assessed as inhibition of cell proliferation incubated for 48 hrs by MTT assay; format: functional, cell-based; summary of the method: as §1
HEK293 = assay: Cytotoxicity against human HEK293 cells assessed as cell growth inhibition incubated for 48 hrs by MTT assay; format: cell-based; conditions: hek293, 48 h; summary of the method: as §1
EA.hy 926 = assay: Cytotoxicity against human EA.hy926 cells assessed as cell growth inhibition incubated for 48 hrs by MTT assay; format: cell-based; conditions: ea.hy 926, 48 h; summary of the method: as §1
K562 [4] = assay: Induction of apoptosis in human K562 cells assessed as viable cells at 1 uM after 48 hrs by annexinV/FITC-propidium iodide staining based flow cytometry (reference value: 84.19 %); format: functional; conditions: read-out: Activity
K562 [5] = assay: Induction of apoptosis in human K562 cells assessed as early apoptotic cells at 1 uM after 48 hrs by annexinV/FITC-propidium iodide staining based flow cytometry (reference value: 2.98 %); format: functional
K562 [6] = assay: Induction of apoptosis in human K562 cells assessed as late apoptotic cells at 1 uM after 48 hrs by annexinV/FITC-propidium iodide staining based flow cytometry (reference value: 12.60 %); format: functional
K562 [7] = assay: Induction of apoptosis in human K562 cells assessed as necrotic cells at 1 uM after 48 hrs by annexinV/FITC-propidium iodide staining based flow cytometry (reference value: 0.23 %); format: functional
K562 [8] = assay: Induction of apoptosis in human K562 cells assessed as viable cells at 10 uM after 48 hrs by annexinV/FITC-propidium iodide staining based flow cytometry (reference value: 84.19 %); format: functional; conditions: read-out: Activity
K562 [9] = assay: Induction of apoptosis in human K562 cells assessed as early apoptotic cells at 10 uM after 48 hrs by annexinV/FITC-propidium iodide staining based flow cytometry (reference value: 2.98 %); format: functional
K562 [10] = assay: Induction of apoptosis in human K562 cells assessed as late apoptotic cells at 10 uM after 48 hrs by annexinV/FITC-propidium iodide staining based flow cytometry (reference value: 12.60 %); format: functional
K562 [11] = assay: Induction of apoptosis in human K562 cells assessed as necrotic cells at 10 uM after 48 hrs by annexinV/FITC-propidium iodide staining based flow cytometry (reference value: 0.23 %); format: functional
K562 [12] = assay: Induction of apoptosis in human K562 cells assessed as viable cells at 20 uM after 48 hrs by annexinV/FITC-propidium iodide staining based flow cytometry (reference value: 84.19 %); format: functional; conditions: read-out: Activity
K562 [13] = assay: Induction of apoptosis in human K562 cells assessed as early apoptotic cells at 20 uM after 48 hrs by annexinV/FITC-propidium iodide staining based flow cytometry (reference value: 2.98 %); format: functional
K562 [14] = assay: Induction of apoptosis in human K562 cells assessed as late apoptotic cells at 20 uM after 48 hrs by annexinV/FITC-propidium iodide staining based flow cytometry (reference value: 12.60 %); format: functional
K562 [15] = assay: Induction of apoptosis in human K562 cells assessed as necrotic cells at 20 uM after 48 hrs by annexinV/FITC-propidium iodide staining based flow cytometry (reference value: 0.23 %); format: functional
[16] = target: T1, Bcr/Abl fusion protein (Homo sapiens) (UniProt P00519+P11274); assay: Inhibition of Bcr-Abl in human K562 cells assessed as decrease in tyrosine phosphorylation measured after 48 hrs by Western blot analysis; format: cell-based; conditions: dose 1-15 µM
Summary of the method: (§2)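 Western blot. K562 cells treated 48 h with DMSO vehicle or compound at 1, 5, 10 or 15 µM. Lysates were normalized by BCA and equal protein run on SDS-PAGE, then transferred to PVDF and blocked in 5% milk/TBS-0.1% Tween-20. Probed overnight at 4 °C with p-Bcr-Abl and GAPDH antibodies, then with HRP secondaries for 2 h at room temperature. Read-out was p-Bcr-Abl/GAPDH ratio.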

[17] = target: T1, Bcr/Abl fusion protein (Homo sapiens); assay: Inhibition of Bcr-Abl phosphorylation in human K562 cells at 10 uM measured after 48 hrs by Western blot analysis; format: cell-based; summary of the method: as §2

Row | Structure (SMILES) | pIC50 (Bcr/Abl fusion protein [1]) | pIC50 (Bcr/Abl fusion protein [2]) | pIC50 (K562 [3]) | also measured
1 | CC(C)(C)C(=O)Nc1ccc(-c2ccc(C(=O)N[C@H]3CN[C@@H](C(=O)Nc4ccc(Cl)c(C(F)(F)F)c4)C3)cc2)cn1 | 5.58 | 4.30 | 4.94 | –
2 | C[C@H](NC(=O)c1ccc(-c2ccc(NS(C)(=O)=O)nc2)cc1)C(=O)Nc1ccc(Cl)c(C(F)(F)F)c1 | 5.42 | 5.00 | 5.14 | –
3 | C[C@H](NC(=O)c1ccc(-c2ccc(NC(=O)C(C)(C)C)nc2)cc1)C(=O)Nc1ccc(Cl)c(C(F)(F)F)c1 | 7.39 | 6.28 | 5.13 | pIC50 (K-562R): 5.04; Activity (HEK293): Non-Toxic; Activity (EA.hy 926): Non-Toxic; viability at 1 µM (K562 [4]): 74.5%; Activity (K562 [5]): 3.39%; Activity (K562 [6]): 21.11%; Activity (K562 [7]): 0.98%; viability at 10 µM (K562 [8]): 36.5%; Activity (K562 [9]): 10.03%; Activity (K562 [10]): 48.96%; Activity (K562 [11]): 4.57%; viability at 20 µM (K562 [12]): 35.9%; Activity (K562 [13]): 11.48%; Activity (K562 [14]): 50.94%; Activity (K562 [15]): 1.65%; inhibition [16]: Dose-dependent effect; inhibition [17]: Active
4 | C[C@H](NC(=O)c1ccc(-c2ccc(N)nc2)cc1)C(=O)Nc1ccc(Cl)c(C(F)(F)F)c1 | 6.11 | 5.12 | 5.23 | –
5 | CC(=O)Nc1ccc(-c2cccc(C(=O)N[C@@H](C)C(=O)Nc3ccc(Cl)c(C(F)(F)F)c3)c2)cn1 | 6.22 | 4.41 | 4.37 | –
6 | C[C@H](NC(=O)c1cccc(-c2ccc(N)nc2)c1)C(=O)Nc1ccc(Cl)c(C(F)(F)F)c1 | 5.36 | 4.06 | 5.09 | –
7 | CS(=O)(=O)Nc1ccc(-c2cccc(C(=O)N[C@H]3CN[C@@H](C(=O)Nc4ccc(Cl)c(C(F)(F)F)c4)C3)c2)cn1 | 5.19 | 4.79 | 4.61 | –
8 | CC(=O)Nc1ccc(-c2cccc(C(=O)N[C@H]3CN[C@@H](C(=O)Nc4ccc(Cl)c(C(F)(F)F)c4)C3)c2)cn1 | 6.31 | 4.61 | 5.06 | –
9 | Nc1ccc(-c2ccc(C(=O)N[C@H]3CN[C@@H](C(=O)Nc4ccc(Cl)c(C(F)(F)F)c4)C3)cc2)cn1 | 5.04 | 4.85 | 5.04 | –
10 | CCN(CC)C(=O)c1cncc(-c2ccc(C(=O)N[C@@H](C)C(=O)Nc3ccc(Cl)c(C(F)(F)F)c3)cc2)c1 | 7.96 | 4.22 | 4.69 | –
11 | CC(=O)Nc1ccc(-c2ccc(C(=O)N[C@H]3CN[C@@H](C(=O)Nc4ccc(Cl)c(C(F)(F)F)c4)C3)cc2)cn1 | 4.46 | 4.89 | 4.64 | –
12 | CC(=O)Nc1ccc(-c2ccc(C(=O)N[C@@H](C)C(=O)Nc3ccc(Cl)c(C(F)(F)F)c3)cc2)cn1 | 6.70 | 4.65 | 3.97 | –
13 | CN(C)CCNC(=O)c1cncc(-c2cccc(C(=O)N[C@H]3CN[C@@H](C(=O)Nc4ccc(Cl)c(C(F)(F)F)c4)C3)c2)c1 | 5.62 | 4.66 | 4.70 | –
14 | C[C@H](NC(=O)c1cccc(-c2ccc(NS(C)(=O)=O)nc2)c1)C(=O)Nc1ccc(Cl)c(C(F)(F)F)c1 | 5.48 | 3.89 | 5.33 | –
15 | CN(C)CCNC(=O)c1cncc(-c2ccc(C(=O)N[C@H]3CN[C@@H](C(=O)Nc4ccc(Cl)c(C(F)(F)F)c4)C3)cc2)c1 | 5.37 | 4.66 | 5.34 | –
16 | CCN(CC)C(=O)c1cncc(-c2cccc(C(=O)N[C@@H](C)C(=O)Nc3ccc(Cl)c(C(F)(F)F)c3)c2)c1 | 6.54 | 4.07 | 4.52 | –
17 | Cc1ccc(C(=O)Nc2ccc(CN3CCN(C)CC3)c(C(F)(F)F)c2)cc1C#Cc1cnc2cccnn12 [PONATINIB] | – | – | – | pIC50 (K-562R): 7.03
18 | CCN(CC)C(=O)c1cncc(-c2cccc(C(=O)N[C@H]3CN[C@@H](C(=O)Nc4ccc(Cl)c(C(F)(F)F)c4)C3)c2)c1 | 5.43 | 4.37 | 4.60 | –
19 | O=C(NC1CC1)c1cncc(-c2cccc(C(=O)N[C@H]3CN[C@@H](C(=O)Nc4ccc(Cl)c(C(F)(F)F)c4)C3)c2)c1 | 4.80 | 4.57 | 4.56 | –
20 | C[C@H](NC(=O)c1cccc(-c2ccc(NC(=O)C(C)(C)C)nc2)c1)C(=O)Nc1ccc(Cl)c(C(F)(F)F)c1 | 5.35 | 3.61 | 4.74 | –
21 | Nc1ccc(-c2cccc(C(=O)N[C@H]3CN[C@@H](C(=O)Nc4ccc(Cl)c(C(F)(F)F)c4)C3)c2)cn1 | 4.92 | 3.99 | 4.70 | –
22 | C[C@H](NC(=O)c1ccc(-c2cncc(C(=O)NCCN(C)C)c2)cc1)C(=O)Nc1ccc(Cl)c(C(F)(F)F)c1 | 5.18 | 5.64 | 5.33 | –
23 | O=C(NC1CC1)c1cncc(-c2ccc(C(=O)N[C@H]3CN[C@@H](C(=O)Nc4ccc(Cl)c(C(F)(F)F)c4)C3)cc2)c1 | 4.21 | 4.41 | 4.19 | –
24 | CS(=O)(=O)Nc1ccc(-c2ccc(C(=O)N[C@H]3CN[C@@H](C(=O)Nc4ccc(Cl)c(C(F)(F)F)c4)C3)cc2)cn1 | 6.82 | 4.43 | 4.35 | –
25 | CCN(CC)C(=O)c1cncc(-c2ccc(C(=O)N[C@H]3CN[C@@H](C(=O)Nc4ccc(Cl)c(C(F)(F)F)c4)C3)cc2)c1 | 5.13 | 4.30 | 4.26 | –
26 | CC(C)(C)C(=O)Nc1ccc(-c2cccc(C(=O)N[C@H]3CN[C@@H](C(=O)Nc4ccc(Cl)c(C(F)(F)F)c4)C3)c2)cn1 | 5.33 | 3.83 | 4.55 | –
27 | C[C@H](NC(=O)c1ccc(-c2cncc(C(=O)NC3CC3)c2)cc1)C(=O)Nc1ccc(Cl)c(C(F)(F)F)c1 | 5.03 | 5.30 | 3.40 | –
28 | C[C@H](NC(=O)c1cccc(-c2cncc(C(=O)NC3CC3)c2)c1)C(=O)Nc1ccc(Cl)c(C(F)(F)F)c1 | 5.84 | 5.11 | 4.82 | –
29 | C[C@H](NC(=O)c1cccc(-c2cncc(C(=O)NCCN(C)C)c2)c1)C(=O)Nc1ccc(Cl)c(C(F)(F)F)c1 | 6.19 | 5.62 | 5.10 | –
